The term viability denotes a read-out of living cells in per cent, often relative to untreated cells. For orientation: inhibition means the drop in the measured response relative to a control, in per cent.

Assay [1] can be described thus: HUVEC growth inhibition – cell-based, human, primary screen (AID 575;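 active = viability at or below 30% in both replicate assays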;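 also: 100% = median of untreated cell wells with 0.1% DMSO on each plate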). Conditions: HUVEC proliferation, CellTiter-Glo luminescence, 72 h; at 10 µM; stronger effect = lower value. The essentials:
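Assay system: Primary human umbilical vein endothelial cells | Quantity: 1250 cells per well | Medium: Supplemented EBM, 2% fetal bovine serum | Detection: CellTiter-Glo luminescence measuring cellular ATP | Read-out: % viability vs DMSO wells | Plate: Collagen-coated 384-well format | Times: 72 h exposure, 37 °C, 5% CO2, 30 min RT equilibration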

The nature of assay [2]: H69AR cell proliferation blockers – human, duplicate replicates, primary screen (AID 580).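 Also: 100% = mean luminescence of untreated wells and 0% = no signal.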 Conditions: H69AR lung tumor cells viability, ATP luminescence, 72 h; at 10 µM; stronger effect = lower value.
Assay [3] in a line: MRP1 drug-resistance reversers in H69AR cells – cell-based, doxorubicin co-treatment, pilot screen (AID 601;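 active = viability loss from added drug above about 55%, and viability with drug at most 40%, in both replicates, limit read from the data, passing the limit was not always enough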). Conditions: CellTiter-Glo, 72 h, at 10 µM; for differential viability (reversal): stronger effect = higher value.
Assay [4] can be described thus: yeast transport mutant growth inhibition pilot in 384-well plates, post-Golgi transport modulator project (AID 636; in the data active = inhibition above about 31%). Conditions: absorbance 615 nm, about 18 h, stronger effect = higher value.
A short description of assay [5]: growth suppression of yeast trafficking mutant, preliminary HTS, modulators of trafficking downstream of Golgi apparatus project, 1536-format plate, OD 615 nm (AID 637; in the data active = inhibition above about 30%). Conditions: yeast transport mutant growth, absorbance 615 nm, 18 h; stronger effect = higher value.
Setting [6] is: H69AR cells + 2 uM doxorubicin, measured here: viability with 2 uM doxorubicin, stronger effect = lower value.
[7] abbreviates: H69AR cells, compound alone cytotoxicity.

Active and inactive are the calls of the source.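 The calls were made as follows, unless noted: active = viability at or under a set limit in both replicates, limit being median viability minus 3 SD (cut at about 48% in these data, passing the limit was not always enough); inconclusive = at or under the limit in just one replicate; inactive = at or above the limit in both replicates.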

Consider `CCOC(=O)CS(=O)(=O)c1nc(-c2ccccc2)cc(C(F)(F)F)n1`, for which the viability is 5.62% (active) in assay [1], 1.61% (active) in assay [2], 1.14% in assay [3] (setting [6]) and 1.61% in assay [3] (setting [7]). In addition, in assay [3] (H69AR cells + 2 uM doxorubicin), the differential viability (reversal) is 0.47% (inactive). For the same compound, the inhibition was 0.39% (inactive) in assay [4] and -0.63% (inactive) in assay [5].

Regarding `CCCCNC(=O)C(C#N)c1nc2ccccc2nc1N1CCCC1` (stereo not given), the viability was 89.2% (inactive) in assay [1], 100% (inactive) in assay [2], 102% in assay [3] (setting [6]) and 100% in assay [3] (setting [7]). Besides, the differential viability (reversal) in assay [3] (H69AR cells + 2 uM doxorubicin) was -1.2% (inactive). The values for the inhibition in assay [4] and in assay [5] were -4.93% (inactive) and -4.29% (inactive), respectively.

For `CCN(c1ccccc1)S(=O)(=O)c1ccc(F)cc1C`, the viability is 86.5% (inactive) in assay [1], 90.4% (inactive) in assay [2], 83.2% in assay [3] (setting [6]) and 90.4% in assay [3] (setting [7]). For the same compound, the differential viability (reversal) in assay [3] (H69AR cells + 2 uM doxorubicin) was 7.2% (inactive). Besides, the values for the inhibition in assay [4] and in assay [5] were -1.04% (inactive) and -5.71% (inactive), respectively.

Take `COC(=O)c1ccc(CN(c2ccccc2OC)S(=O)(=O)c2cccs2)o1`: the viability in assay [1] is 98.8% (inactive); in assay [2], 86.2% (inactive); in assay [3] (setting [6]) it was 102%; in assay [3] (setting [7]), 86.2%. For the same compound, the differential viability (reversal) in assay [3] (H69AR cells + 2 uM doxorubicin) is -15.4% (inactive). For the same compound, the inhibition in assay [4] is -6.88% (inactive); in assay [5], -7.14% (inactive).

Turning to `CN(C)c1ccnc(NCc2ccccc2)c1C#N`, the viability was 92.7% (inactive) in assay [1], 85.8% (inactive) in assay [2], 79.5% in assay [3] (setting [6]) and 85.8% in assay [3] (setting [7]). The differential viability (reversal) in assay [3] (H69AR cells + 2 uM doxorubicin) was 6.29% (inactive). The inhibition in assay [4] is -4.53% (inactive); in assay [5], 4.6% (inactive).

As for `COc1ccccc1N1CCN(C(=O)C2CC=CCC2C(=O)O)CC1` (stereo not given), the viability is 97.3% (inactive) in assay [1], 93.1% (inactive) in assay [2], 86.5% in assay [3] (setting [6]) and 93.1% in assay [3] (setting [7]). In addition, the differential viability (reversal) in assay [3] (H69AR cells + 2 uM doxorubicin) was 6.56% (inactive). Further, the inhibition was -4.61% (inactive) in assay [4] and 2.54% (inactive) in assay [5].

`C/C(Cl)=C\Cn1c(Nc2ccc(C)cc2)nc2c1c(=O)n(C)c(=O)n2C`: the viability in assay [1] is 77.5% (inactive); in assay [2] it was 72.1% (inactive); in assay [3] (setting [6]), 83.2%; in assay [3] (setting [7]), 72.1%. In assay [3] (H69AR cells + 2 uM doxorubicin), the differential viability (reversal) was -11.2% (inactive). The inhibition in assay [4] was -1.04% (inactive); in assay [5], 1.75% (inactive).

As for `COc1ccc(CN(C)CC(=O)c2c(N)n(Cc3ccccc3)c(=O)n(C)c2=O)c(OC)c1`, the viability was 96.4% (inactive) in assay [1], 93.9% (inactive) in assay [2], 83.6% in assay [3] (setting [6]) and 93.9% in assay [3] (setting [7]). The differential viability (reversal) in assay [3] (H69AR cells + 2 uM doxorubicin) was 10.3% (inactive). For the same compound, the inhibition is -3.25% (inactive) in assay [4] and 6.51% (inactive) in assay [5].

Consider `CCOC(=O)c1sc(NS(=O)(=O)c2ccc(NC(C)=O)cc2)nc1C`, for which the viability is 112% (inactive) in assay [1], 96% (inactive) in assay [2], 88.1% in assay [3] (setting [6]) and 96% in assay [3] (setting [7]). In addition, the differential viability (reversal) in assay [3] (H69AR cells + 2 uM doxorubicin) was 7.92% (inactive). Further, the figures for the inhibition in assay [4] and in assay [5] were -1.97% (inactive) and 2.22% (inactive), respectively.

For `CCOC(=O)c1c(C)oc2ccc(O)c(CN(C)C)c12`, the viability in assay [1] is 77.4% (inactive); in assay [2], 87.3% (inactive); in assay [3] (setting [6]), 83.7%; in assay [3] (setting [7]) it was 87.3%. The differential viability (reversal) in assay [3] (H69AR cells + 2 uM doxorubicin) was 3.6% (inactive). For the same compound, the inhibition was -6.1% (inactive) in assay [4] and 2.22% (inactive) in assay [5].

Turning to `Cc1ccnc(NC(=O)Nc2ccc(F)cc2)c1`, the viability is 99.9% (inactive) in assay [1], 104% (inactive) in assay [2], 91.2% in assay [3] (setting [6]) and 104% in assay [3] (setting [7]). Further, the differential viability (reversal) in assay [3] (H69AR cells + 2 uM doxorubicin) is 12.9% (inactive). Besides, the inhibition was -2.08% (inactive) in assay [4] and -8.41% (inactive) in assay [5].

On to `Cc1ccccc1C(=O)N1CCC(C(=O)Nc2ccc(S(=O)(=O)N3CCCC3)cc2)CC1`, for which the viability in assay [1] is 97.1% (inactive); in assay [2], 78.8% (inactive); in assay [3] (setting [6]), 82.7%; in assay [3] (setting [7]), 78.8%. Moreover, in assay [3] (H69AR cells + 2 uM doxorubicin), the differential viability (reversal) is -3.87% (inactive). For the same compound, the inhibition in assay [4] was -4.55% (inactive); in assay [5] it was -3.49% (inactive).

Turning to `CCOc1ccc(-c2nc(C#N)c(N3CCN(C)CC3)o2)cc1`, the viability was 82.1% (inactive) in assay [1], 97.6% (inactive) in assay [2], 96.7% in assay [3] (setting [6]) and 97.6% in assay [3] (setting [7]). The differential viability (reversal) in assay [3] (H69AR cells + 2 uM doxorubicin) is 0.87% (inactive). Moreover, the inhibition was -1.6% (inactive) in assay [4] and 11.3% (inactive) in assay [5].

On to `CC(=O)C1=C(C)NC(=O)NC1c1cccc(O)c1` (stereo not given), for which the viability in assay [1] is 99.8% (inactive); in assay [2], 94.4% (inactive); in assay [3] (setting [6]) it was 86.3%; in assay [3] (setting [7]) it was 94.4%. Also, in assay [3] (H69AR cells + 2 uM doxorubicin), the differential viability (reversal) was 8.07% (inactive). In addition, the values for the inhibition in assay [4] and in assay [5] were -2.93% (inactive) and 0.16% (inactive), respectively.

As for `CCOC(=O)CSc1nnc(CNC(=O)c2ccc(S(=O)(=O)N3CCCC3)cc2)n1C`, the viability in assay [1] is 99.1% (inactive); in assay [2], 112% (inactive); in assay [3] (setting [6]), 84%; in assay [3] (setting [7]) it was 112%. Besides, the differential viability (reversal) in assay [3] (H69AR cells + 2 uM doxorubicin) is 28.2% (inactive). Further, the inhibition in assay [4] is -2.6% (inactive); in assay [5], 0.63% (inactive).

In the case of `COC(=O)c1sccc1NC(=O)c1ccncc1`, the viability in assay [1] is 115% (inactive); in assay [2] it was 86.4% (inactive); in assay [3] (setting [6]), 77.5%; in assay [3] (setting [7]) it was 86.4%. The differential viability (reversal) in assay [3] (H69AR cells + 2 uM doxorubicin) was 8.91% (inactive). Also, the inhibition in assay [4] was -3.95% (inactive); in assay [5], 5.56% (inactive).

In the case of `CC(C)(C)OC(=O)N1CCN(c2ccc(NC(=O)c3cc4ccccc4oc3=O)cc2)CC1`, the viability was 103% (inactive) in assay [1], 93% (inactive) in assay [2], 84.8% in assay [3] (setting [6]) and 93% in assay [3] (setting [7]). Also, the differential viability (reversal) in assay [3] (H69AR cells + 2 uM doxorubicin) was 8.14% (inactive). The inhibition was -5.45% (inactive) in assay [4] and 1.59% (inactive) in assay [5].

As for `CC(C)NC(=O)c1ccccc1NC(=O)c1ccccc1N(C)S(C)(=O)=O`, the viability in assay [1] was 103% (inactive); in assay [2], 88.9% (inactive); in assay [3] (setting [6]), 93%; in assay [3] (setting [7]), 88.9%. The differential viability (reversal) in assay [3] (H69AR cells + 2 uM doxorubicin) was -4.12% (inactive). The inhibition was -7.37% (inactive) in assay [4] and 1.9% (inactive) in assay [5].

As to `O=C(CCCn1c(=O)c2sccc2n(Cc2ccc(F)cc2)c1=O)NCc1ccco1`, the viability in assay [1] was 51.1% (inactive); in assay [2], 27.4% (active); in assay [3] (setting [6]) it was 79.4%; in assay [3] (setting [7]), 27.4%. In addition, the differential viability (reversal) in assay [3] (H69AR cells + 2 uM doxorubicin) is -52% (inactive). Besides, the inhibition was -0.39% (inactive) in assay [4] and -4.44% (inactive) in assay [5].

Turning to `COc1cc(NC(=O)c2cc(-n3cnnc3)ccc2Cl)cc(OC)c1`, the viability is 93.6% (inactive) in assay [1], 104% (inactive) in assay [2], 83.7% in assay [3] (setting [6]) and 104% in assay [3] (setting [7]). In addition, the differential viability (reversal) in assay [3] (H69AR cells + 2 uM doxorubicin) is 19.9% (inactive). Moreover, the inhibition in assay [4] was 0% (inactive); in assay [5], -1.11% (inactive).

The record behind these values is PubChem BioAssay.
